Shown are actives, neighbours in structure and some others; about 3.7% of the full set was active somewhere.
HCV core dimer – HCV core protein dimerization inhibition | TR-FRET GST/Flag-core106 dimerization, 1536-well | inhibition, % at 5 µM | 300,000 tested, 0.33% active | AID 1899;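 active means inhibition above the mean of all tested compounds plus 3 SD, set per screening campaign, cut at about 45% in these data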
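Assay system – GST-tagged and Flag-tagged HCV core protein residues 1-106 · Quantity – core106 proteins, GST 13.5 nM and Flag 17 nM · Benchmarks – unlabelled core106 and no-GST-core106 wells · Read-out basis – percent inhibition of core106 dimerization signal · Detection – time-resolved FRET, ex 340 nm, em 617 and 671 nm · Schedule – 4 h at 22.5 °C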
TAAR1 ag – human TAAR1 agonism. 360,000 tested, 0.99% active. AID 624467. activation, % at 3 µM. CHO RD-HGA16 TAAR1, Fluo-8 calcium fluorescence; vehicle wells 0%, saturating PEA agonist 100%;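 active means activation above the mean activation of all test compounds in the run plus 3 SD, cut at about 38% in these data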
Target sequence (Q96RJ0 whole entry, looked up): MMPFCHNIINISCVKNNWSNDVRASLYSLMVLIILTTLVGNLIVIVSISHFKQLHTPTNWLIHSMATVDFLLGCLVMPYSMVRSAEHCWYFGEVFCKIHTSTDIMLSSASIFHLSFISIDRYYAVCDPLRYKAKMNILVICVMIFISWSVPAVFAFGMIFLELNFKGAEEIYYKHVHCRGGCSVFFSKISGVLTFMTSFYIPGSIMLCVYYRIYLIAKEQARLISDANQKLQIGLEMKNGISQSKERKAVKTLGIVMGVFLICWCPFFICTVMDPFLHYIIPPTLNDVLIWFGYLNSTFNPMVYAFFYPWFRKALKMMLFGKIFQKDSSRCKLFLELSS
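Test system: RD-HGA16 (CHO) cells co-expressing Gα16 and hTAAR1 / Benchmarks: DMSO vehicle as 0%, PEA at EC100 as 100% / Repeats: no replicates (n 1) / Measure: % activation from peak over basal fluorescence ratio, DMSO-to-PEA scaled / Timing: 17-24 h plating, Fluo-8 75 min 37 °C, 30 min RT / Technique: kinetic Fluo-8 calcium fluorescence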
TAAR1 antag – human TAAR1 antagonism; CHO RD-HGA16 TAAR1, Fluo-8 calcium fluorescence, antagonist; inhibition, % at 3 µM; 360,000 tested, 1.5% active; AID 624466;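 active means inhibition above a per-plate cutoff, the mean inhibition of test compounds on that plate plus 3 SD, cut at about 49% in these data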;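 further: 0% = DMSO plus EC80 beta-PEA response and 100% = DMSO alone without agonist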
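System: RD-HGA16 CHO cells with stable hTAAR1 and Gα16 | Probe or stimulus: EC80 β-phenethylamine stimulus | Dosing: 3 µM, single point | Times: Dye loading 75 min at 37 °C, then 30 min room temperature | Measured by: Fluo-8 calcium-sensitive fluorescence | Read-out basis: % inhibition of agonist calcium response | Replicates: n of 1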
HCV NS3 hel inh – HCV NS3 helicase inhibition | NS3 helicase DNA unwinding, Cy5 molecular beacon fluorescence | inhibition, % at 10.9 µM | 290,000 tested, 0.56% active | AID 1800;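 active means inhibition above the mean of all tested compounds plus 3 SD, set per campaign, cut at about 35% in these data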;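 further: 0% = DMSO wells and 100% = thioflavine S control wells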
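Test system: hepatitis C virus NS3 helicase domain fragment enzyme. Also added: annealed dual-labelled DNA beacon duplex, ATP-started. Timing: 60 min unwinding reaction at 25 °C after ATP addition. Technique: Cy5 fluorescence. Measure: % inhibition of unwinding.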
rCAG RNA binder – r(CAG) repeat RNA binding; TO-PRO-1 dye displacement fluorescence; inhibition, % at 3 µM; 370,000 tested, 1.3% active;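 active means inhibition above the plate cutoff, the mean of all test compounds on that plate plus 3 SD, cut at about 35% in these data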;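 further: 0% = DMSO alone and 100% = 100 µM mitoxantrone as full dye displacement; higher means more dye released from RNA so lower well fluorescence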
An asterisk follows results filed as active; x = not tested or not shown.

SMILES | HCV core dimer | TAAR1 ag | TAAR1 antag | HCV NS3 hel inh | rCAG RNA binder
Cc1oc(-c2ccc(F)cc2)cc1-c1nn2c(-c3ccoc3C)nnc2s1 | 91* | 1 | -5 | x | 36*
COc1cc(C(=O)Oc2cccc(Nc3ncnc4ccccc34)c2)cc(OC)c1OC | 3 | 13 | 82* | -17 | 4
CCN(CC)c1ccc(/C=C(/C#N)C(=O)NCc2ccccc2)o1 | -32 | 54* | 54* | 4 | -70
O=C(O)Cn1c(=O)c2c3c(sc2n(Cc2ccc(F)cc2)c1=O)CCCC3 | 8 | 2 | 16 | 3 | 26
CCOC(=O)Nc1sc2c(c1C#N)CCC(C)C2 (stereo not drawn) | 0 | x | x | -11 | x
N#C/C(=C/c1ccc(N2CCOCC2)o1)c1ccc(Br)cc1 | -12 | 29 | 57* | 32 | 15
O=C(N/N=C/c1ccc[nH]1)c1ccc(COc2cccc3cccnc23)cc1 | 3 | 6 | 39 | 3 | 3
O=C(Nc1ncc(Cc2cccc(Cl)c2)s1)c1ccc([N+](=O)[O-])cc1 | 2 | 11 | -19 | -4 | 2
Cc1cc2nc(-c3ccc(SCC(=O)Nc4ccc(S(=O)(=O)N5CCCC5)cc4)nc3)[nH]c2cc1C | -62 | 0 | 8 | 4 | 16
CCCN(CCC)C(=O)c1cc(-c2ccc3c(c2)OCO3)nc2ccccc12 | 56* | x | x | 10 | x
O=C(Nc1ccc(F)c(Cl)c1)C1CCCC1 | 0 | 0 | -13 | x | -3
O=C1/C(=C\c2ccc(Br)o2)SC(=Nc2ccccc2)N1c1ccccc1 | 59* | 5 | 5 | 21 | 15
Cc1cccc(-c2nnc(SCC(=O)Nc3ccc(-c4nc5ccc(C)cc5s4)cc3)n2Cc2ccco2)c1 | x | x | x | x | 24
CCN(CC)C(=O)CSc1nc2ccc(NC(=O)CSc3nnc(COc4ccccc4C)n3C)cc2s1 | 21 | 17 | 56* | -16 | 4
COc1ccccc1CCNC(=O)C(=O)NCC1OCCN1S(=O)(=O)c1ccc(F)cc1 (stereo not drawn) | 18 | 39* | -18 | 2 | 3
O=C(COC(=O)c1ccccc1Oc1ccccc1)NCc1ccco1 | 74* | 1 | 3 | 17 | 2
COc1ccc(C2CC(=O)C(c3cccc(OC)c3)=CN2Cc2ccccc2)cc1 (stereo not drawn) | x | -1 | 8 | x | 4
CN1CCCCC(NC(=O)c2ccc3ccccc3c2)C1=O (stereo not drawn) | x | 0 | 3 | x | 2
FC(F)(F)c1cc(-c2cccs2)nc2ncnn12 | 3 | 7 | -9 | -6 | -3
CC(=O)c1c(C)[nH]c(C(=O)OCc2ccccc2)c1C | -1 | 9 | 10 | -8 | -4
Cc1cc(C)n2nc(C(=O)Nc3ccc4c(c3)OCO4)nc2n1 | 47* | -2 | -11 | 1 | 13
COc1ccc(C2=NN3C(C2)c2ccccc2OC32C(=O)N(C)c3ccccc32)cc1 (stereo not drawn) | 65* | 8 | 4 | 1 | 16
O=C(NCc1ccccc1)c1cccc2c1C(=O)c1ccc(/C=C/c3ccccc3)cc1S2(=O)=O | x | 14 | 58* | x | 8
CC[C@H](CCC(=O)N(c1ccccc1)c1ccccc1)c1ccc(C)cc1 | x | x | x | x | 2
Cc1c(C(=O)NCCc2ccccc2)oc2ccc(S(=O)(=O)N3CCOCC3)cc12 | -1 | 38* | 29 | -2 | 0
SMILES | HCV core dimer | TAAR1 ag | TAAR1 antag | HCV NS3 hel inh | rCAG RNA binder
COc1cc(/C=C2/SC(=O)N(Cc3ccccc3)C2=O)ccc1OCc1ccncc1 | 12 | 5 | 10 | 3 | 8
Cc1csc(NS(=O)(=O)c2cccc([N+](=O)[O-])c2)n1 | -1 | 1 | 1 | 2 | 2
COC(=O)C1CN(Cc2ccccc2)CCS(=O)(=O)N1Cc1ccc(OC)cc1 (stereo not drawn) | x | x | x | x | 0
O=C(N/N=C/c1ccc(OC(=O)c2ccccc2)c([N+](=O)[O-])c1)c1ccc(O)cc1 | -4 | 0 | 53* | -1 | 9
Cc1ccc(C(=O)O)cc1NC(=O)CSc1nnc(-c2ccccc2F)n1C1CCCCC1 | x | 1 | 9 | x | 26
COc1cccc(-c2cc(C(=O)Nc3cnn(Cc4ccccc4C)c3)no2)c1 | 9 | 4 | 40 | 0 | 0
Cc1cc(C(=O)N/N=C2\CC(=O)c3ccccc32)c(C)n1-c1ccc(F)cc1 | 71* | -2 | 5 | 21 | 19
COc1cc(OC)cc(N(C(=O)CNC(=O)c2ccco2)C(C(=O)NCC2CCCO2)c2ccccc2)c1 (stereo not drawn) | -15 | 15 | 52* | 16 | -3
Cc1ccc(-c2c(C(=O)N/N=C/c3ccc(C)o3)nnn2-c2nonc2N)cc1 | 2 | 43* | 5 | 3 | 3
Cn1cc(C=C2C(=O)OC3(CCCCC3)OC2=O)c2ccccc21 | 8 | 2 | 1 | 11 | -2
O=C(Nc1ccccc1)N(O)c1ccc(Cl)cc1 | -3 | 38* | 4 | 14 | 2
CN(Cc1ccccc1)S(=O)(=O)c1nnc(NC(=O)c2ccccc2)s1 | 2 | 1 | 5 | 4 | 16
COc1ccc2sc(-c3ccccc3OC)c(-c3ccc(SC)cc3)c2c1 | x | 5 | -28 | x | 8
Cc1cc(C)c(S(=O)(=O)N2CCOC2CNC(=O)C(=O)NCCc2ccc(S(N)(=O)=O)cc2)c(C)c1 (stereo not drawn) | 50* | 0 | -9 | 0 | 9
COCC(=O)NCC1CCN(C(=O)C(=O)c2cccs2)CC1 | x | 0 | -2 | x | 4
O=C(CSc1nc2ccccc2nc1N1CCCC1)N1CCN(C(c2ccccc2)c2ccccc2)CC1 | x | x | x | x | 8
COc1ccc(C(CCNCc2ccc(OC(C)C)cc2)c2ccccc2OC)cc1 (stereo not drawn) | -4 | 38* | 38 | -65 | 17
O=C(NCc1ccco1)c1ccc(S(=O)(=O)N2CCOCC2)cc1 | 48* | 0 | 11 | 21 | 16
Cc1ccc(NC(=O)CN2CCN(c3nc(-c4ccccc4)cs3)CC2)cc1C | x | x | x | x | 8
Cc1ncc(CO)c2c1Oc1nc(-c3ccccc3F)nc(SCC(=O)N(C)c3ccccc3)c1C2 | 53* | x | x | 4 | x
CC(C)c1ccc(OCC(O)CNC(C)c2ccccc2)cc1 (stereo not drawn) | -6 | 57* | -4 | -55 | -3
O=C(NCc1cccnc1)Nc1ccc(Br)cc1 | -12 | 14 | 5 | 6 | -2
CC(C)c1cc(C(C)C)c(S(=O)(=O)NCC(=O)N2CCN(c3ncccn3)CC2)c(C(C)C)c1 | x | x | x | x | 2
COC(=O)[C@]12C[C@H](CC(=O)N3CCN(C(=O)c4ccco4)CC3)C(=O)N(Cc3ccc(Cl)cc3Cl)C1=C[C@H](C(C)C)O[C@@H]2C1CC1 | x | x | x | x | 11
COC(=O)c1cnc(Nc2nc(C(N)Cc3ccc(OC)cc3)cs2)nc1C(F)(F)F (stereo not drawn) | x | 45* | 16 | x | 19
CC(=O)N1CCN(c2ccccc2NC(=O)c2cc3ccccc3o2)CC1 | -8 | 10 | 52* | 6 | -6
CC(C)CN1C(=O)C[C@]2(C(=O)N(C)c3ccc(NS(=O)(=O)c4ccc(F)cc4)cc32)C1c1ccccc1 (stereo partly drawn) | x | x | x | x | 2
